Experimental findings from ChEMBL document CHEMBL4033604, “Cytotoxicity and Mechanism of Action of the Marine-Derived Fungal Metabolite Trichodermamide B and Synthetic Analogues” (J Nat Prod, 2017) are described below.

The test system of test [1] is HeLa. Description: Cytotoxicity against human HeLa cells after 48 hrs by SRB assay. The class given is functional, cell-based. In a few lines: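 HeLa cells treated over a concentration range for 48 h; survival by sulforhodamine B staining relative to vehicle control; four-parameter nonlinear regression; IC50 and IC85 as concentrations giving 50% or 85% inhibition of cell density; time-zero cell density marks cytotoxicity threshold; mean ± SEM, n = 4 independent experiments in triplicate.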
On the technique in general: The SRB assay estimates cell density from bound dye.

For test [2], the system named is HeLa. The experiment in a line: Induction of double stranded DNA breaks in human HeLa cells assessed as gamma-H2Ax phosphorylation at Ser139 residue at IC50 after 24 hrs by Hoechst 33342 staining-based indirect immunofluorescence microscopic method. The class given is cell-based. In short, it runs like this: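 HeLa exposed 24 h to IC50 concentration or 0.6% DMSO; fixed in ice-cold MeOH 5 min, blocked 10% bovine calf serum 20 min, anti-γH2A.X (Ser139) 2 h then Alexa Fluor 594 secondary 1 h at room temperature; nuclei counterstained Hoechst 33342; foci scored by fluorescence microscopy; n = 2 experiments in duplicate.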

Test [3] concerns HeLa. The experiment in a line: Cell cycle arrest in human HeLa cells assessed as accumulation at G2/M phase at IC85 after 24 hrs by Krishan's reagent staining-based flow cytometric method. In kind it is functional. A general note: In flow cytometry, cells or beads pass a laser one at a time.
Test [4] concerns HeLa. The experiment in a line: Cytotoxicity against human HeLa cells assessed as inhibition of colony formation pretreated for 4 hrs followed by compound washout measured after 10 days by crystal violet staining based assay. The class given is functional, cell-based. In a few lines:
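HeLa plated at 150 cells per dish, exposed 4 h to DMSO or IC85 concentration, washed with PBS, regrown in fresh medium 10 days; fixed, stained with 0.5% crystal violet in 10% methanol, colonies counted; n = 3−5 experiments in duplicate; one-way ANOVA.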

The next test concerns HL-60. The experiment in a line: Cytotoxicity against human HL60 cells. In kind it is functional, cell-based.
The next test concerns A549. Description: Cytotoxicity against human A549 cells. The class given is functional, cell-based.
For the next test, the system named is P388. Description: Cytotoxicity against mouse P388 cells. The class given is functional, cell-based.
Test [5] concerns HeLa. Description: Induction of apoptosis in human HeLa cells assessed as upregulation of cleaved PARP protein levels at IC85 after 24 hrs by Western blot analysis. In kind it is functional, cell-based. In a few lines:
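HeLa treated with IC85 concentration or 0.1% DMSO over a 4, 8, 16, 24 h time course; whole-cell lysates (protease inhibitors, 50 mM NaF, 200 μM Na3VO4, 1 mM PMSF), equal protein on 12% Bis-Tris SDS-PAGE, PVDF blot probed for cleaved PARP with GAPDH loading control (1:1000); two independent experiments.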

In test [6] the test system is HeLa. The experiment in a line: Cell cycle arrest in human HeLa cells at IC85 after 4 to 24 hrs by Krishan's reagent staining-based flow cytometric method. The class given is functional.
For another test, the system named is CWR22R. The experiment in a line: Cytotoxicity against human 22Rv1 cells after 24 to 72 hrs by MTT assay. In kind it is functional, cell-based.
Test [7] is described as follows: Cytotoxicity against mouse lymphoma cells by MTT assay. In kind it is functional, cell-based. The settings on record: Lymphoma cell.
The next test concerns PC-3. Description: Cytotoxicity against human PC3 cells after 24 to 72 hrs by MTT assay. In kind it is functional, cell-based. In general terms: Tetrazolium assays rely on reduction of a dye to a coloured formazan, in cell work by metabolically active cells.
A further test deals with LNCaP. Description: Cytotoxicity against human LNCAP cells after 24 to 72 hrs by MTT assay. The class given is functional, cell-based.

Calls of active or inactive are those of the source.

Turning to `COc1ccc2cc(N(C)C(=O)C3=NO[C@H]4C=C[C@@H]5O[C@@H]5[C@@]4(O)C3)c(=O)oc2c1OC`, in the test on HeLa [1], the IC50 (as a rule, the point on the concentration scale where inhibition reaches its midpoint) was greater than 10 µM and the IC85 is greater than 10 µM.
As to `COc1ccc2cc(NC(=O)C3=NO[C@H]4C=CC=C[C@@]4(O)C3)c(=O)oc2c1OC`, in the test with HeLa [1], the IC50 was greater than 10 µM and the IC85 is greater than 10 µM.
In the test with HeLa [1], `COc1ccc2cc(NC(=O)C3=NO[C@H]4CC(=O)[C@@H]5O[C@@H]5[C@@]4(O)C3)c(=O)oc2c1OC` had an IC50 greater than 10 µM and an IC85 greater than 10 µM.
As to `COc1ccc2cc(N(C)C(=O)C3=NO[C@H]4[C@@H]5O[C@@H]5C=C[C@@]4(O)C3)c(=O)oc2c1OC`, in the test on HeLa [1], the IC50 is greater than 10 µM and the IC85 is greater than 10 µM.
On to `COc1ccc2cc(N(C)C(=O)C3=NO[C@H]4[C@H](O)C=C[C@@H](O)[C@@]4(O)C3)c(=O)oc2c1OC` [TRICHODERMAMIDE C], for which, in the test with HeLa [1], the IC50 was greater than 10 µM and the IC85 was greater than 10 µM.
Turning to `CCOC(=O)C1=NO[C@H]2C=CC=C[C@@]2(O)C1`, in the test with HeLa [1], the IC50 is greater than 10 µM and the IC85 was greater than 10 µM.
As to `CCOC(=O)C1=NO[C@H]2CC(=O)C=C[C@@]2(O)C1`, the outcome in the test on HeLa [2] was inactive. For the same molecule, in the test on HeLa [3], the outcome was Active. Moreover, the inhibition entry in the test on HeLa [4] was “Active”. In the test with HeLa [1], this molecule returned an IC50 of 12 µM and an IC85 of 32 µM.
On to `COc1ccc2cc(NC(=O)C3=NO[C@H]4[C@H](O)C=C[C@@H](O)[C@@]4(O)C3)c(=O)oc2c1OC` [TRICHODERMAMIDE A], for which the IC50 was 89 µM in the test with HL-60, greater than 100 µM in the test on A549, greater than 10 µM in the test with HeLa [1] and greater than 100 µM with P388. In the test with HeLa [1], the IC85 is greater than 10 µM.
As for `CCOC(=O)C1=NO[C@H]2CC(=O)[C@@H]3O[C@@H]3[C@@]2(O)C1` (relative stereo), the result in the test on HeLa [5], in the test with HeLa [2] and in the test on HeLa [6] was inactive. The inhibition result in the test on HeLa [4] is “inactive”. Half-maximal inhibition in the test on HeLa [1] (IC50) was put at 1.4 µM. The same molecule registered an IC85 in the test with HeLa [1] of 3.4 µM.
With `COc1ccc2cc(N)c(=O)oc2c1OC`, in the test with HeLa [1], the IC50 was greater than 10 µM and the IC85 was greater than 10 µM.
Regarding `CCOC(=O)C1=NO[C@H]2C=C[C@@H]3O[C@@H]3[C@@]2(O)C1`, in the test on HeLa [1], the IC50 is greater than 10 µM and the IC85 was greater than 10 µM.
For `COc1ccc2cc(NC(=O)C3=NO[C@H]4CC(=O)C=C[C@@]4(O)C3)c(=O)oc2c1OC` (relative stereo), the outcome in the test on HeLa [5], in the test with HeLa [2] and in the test with HeLa [6] was inactive. For the same molecule, the inhibition entry with HeLa [4] was “inactive”. The same molecule showed an IC50 with HeLa [1] of 5.7 µM. In the test on HeLa [1], this molecule registered an IC85 of 12 µM.
In the case of `COc1ccc2cc(NC(=O)[C@@]34C[C@]5(O)[C@@H](C=C[C@@H](O)[C@@H]5ON3)S4)c(=O)oc2c1OC`, the values for the 50% inhibitory concentration (IC50) in the test with HL-60, in the test on A549 and in the test with P388 were 84 µM, greater than 100 µM and greater than 100 µM, respectively.
Consider `CCOC(=O)C1=NO[C@H]2[C@@H]3O[C@@H]3C=C[C@@]2(O)C1`, for which the outcome in the test on HeLa [5], with HeLa [2] and in the test with HeLa [6] was inactive. Also, the inhibition result in the test with HeLa [4] is “inactive”. In the test with HeLa [1], this molecule showed a concentration for half-maximal inhibition (IC50) of 21 µM. In the test with HeLa [1], this molecule yielded an IC85 of 51 µM.
Turning to `COc1ccc([C@H]2SS[C@@]34C[C@]5(O)[C@H](Cl)C=C[C@@H](O)[C@@H]5ON3C(=O)[C@@H]2N(C)C4=O)c(O)c1OC`, the IC50 was 0.51 to 5.11 µM with CWR22R, 2 µM in test [7], 0.51 to 5.11 µM in the test with PC-3 and 0.51 to 5.11 µM with LNCaP.
On to `COc1ccc2cc(NC(=O)C3=NO[C@H]4[C@H](O)C=C[C@@H](Cl)[C@@]4(O)C3)c(=O)oc2c1OC` [TRICHODERMAMIDE B], for which the result in the test with HeLa [2] was Active. Besides, in the test with HeLa [4], the inhibition result was “Active”. In the test on HeLa [1], this molecule had an IC50 of 3.1 µM and an IC85 of 18 µM.
On to `CNc1cc2ccc(OC)c(OC)c2oc1=O`, for which, in the test with HeLa [1], the IC50 was greater than 10 µM and the IC85 was greater than 10 µM.
In the test with HeLa [1], `COc1ccc2cc(NC(=O)C3=NO[C@H]4C=C[C@@H]5O[C@@H]5[C@@]4(O)C3)c(=O)oc2c1OC` had an IC50 greater than 10 µM and an IC85 greater than 10 µM.
In the test on HeLa [1], `COc1ccc2cc(N(C)C(=O)C3=NO[C@H]4C=CC=C[C@@]4(O)C3)c(=O)oc2c1OC` yielded an IC50 greater than 10 µM and an IC85 greater than 10 µM.
